Bioassay records (PubChem BioAssay)
T cell HTS: modulators of CD8 T cell-vesicle binding, primary screen, mouse 2C CD8+ T cells, flow cytometry | 2C CD8+ T cell-vesicle binding; stronger effect = lower value | 330,000 tested, 0.068% active | response (vesicle binding), % at 7 µM;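 active = response, share of CD8 T cells binding vesicles, and their 90th percentile fluorescence all below set limits, cut at about 80% in these data, passing the limit was not always enough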;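 also: values below 100% mean blocked vesicle binding to the CD8+ T cells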
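Incubation: binding step 1.5 h, 37 °C, antibody labelling 20 min, ice; system: murine 2C transgenic CD8+ T lymphocytes; technique: cytometric PE anti-B7-1 and Alexa647 anti-CD8 signals after 1% paraformaldehyde fixation; also added: QL9-charged Drosophila Ld/ICAM-1/B7-1 vesicles; control set: naked versus QL9-loaded vesicles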
Rce1 inh: yeast Rce1p protease inhibitors, primary screen, biochemical, fluorescence, cell-free homogeneous | calls only | yeast membranes, quenched prenylated peptide cleavage fluorescence | CAAX prenyl protease 2 (Saccharomyces cerevisiae (strain ATCC 204508 / S288c)), Q03530 | 290,000 tested, 0.27% active;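 active = fall in fluorescence gain of 50% or more versus controls, with final raw signal at or below 3038400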;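 also: plate controls were neutral control wells for no effect and wells lacking membranes for full effect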
Target sequence (Q03530 whole entry, looked up): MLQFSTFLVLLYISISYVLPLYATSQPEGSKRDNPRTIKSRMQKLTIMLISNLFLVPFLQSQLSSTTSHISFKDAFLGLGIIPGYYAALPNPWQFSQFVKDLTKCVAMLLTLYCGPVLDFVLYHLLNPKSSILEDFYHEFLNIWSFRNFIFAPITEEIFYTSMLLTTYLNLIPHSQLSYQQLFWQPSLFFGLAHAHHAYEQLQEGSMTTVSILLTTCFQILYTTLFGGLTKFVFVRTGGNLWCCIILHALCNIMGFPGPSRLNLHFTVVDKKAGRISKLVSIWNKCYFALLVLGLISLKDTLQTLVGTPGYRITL
CR mimetic SO: reduction of superoxide in aged yeast, primary screen, HTS | S. cerevisiae aged cells, superoxide DHE fluorescence; stronger effect = lower value | superoxide response (% of plate mean), % at 10 µM | 330,000 tested, 0.18% active | AID 2690, 2010;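 active = superoxide response under a set limit, about three screen SD below normal, cut at about 65% in these data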;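 also: yeast aged for seven days with compound at 30 °C before DHE staining; 100% = average MFI of all compound-treated wells on the plate with controls excluded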
V-ATPase pH: regulators of yeast V-ATPase proton pumping, primary screen, pHLuorin cytosolic pH fluorescence. response, % at 10 µM. 350,000 tested, 0.37% active. AID 504577, 2011. S. cerevisiae; in the data active = response mostly above about 7.3%, no sharp cut-off; inactive = mostly below about 5.4%; also: actives read high
MIN6 prolif-1: inducers of MIN6 beta-cell proliferation, primary screen, ATP luminescence, uHTS | MIN6 cells proliferation, ATPlite luminescence, 48 h; cells starved in 0.2% serum; 100% = growth in 10% serum | AID 2380, 2010 | 330,000 tested, 0.29% active | proliferation, % at 10 µM;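 active = compounds whose signal lies at least 3.5 SD above the mean of all wells on their plate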;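 also: 0% = DMSO-treated cells in low-serum medium and 100% = 10% serum control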
KLK7 zymogen act: proKLK7 zymogen activators, primary screen, biochemical, fluorescence intensity | Kallikrein-7 (Homo sapiens), P49862 | purified proKLK7, EDANS-DABCYL substrate fluorescence; 100% is mature enzyme control, 0% vehicle | activation, % at 7 µM | 370,000 tested, 0.9% active | AID 652039, 2013;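 active = activation above the mean of all tested compounds plus 3 SD, computed per campaign excluding outliers beyond control limits, cut at about 13% in these data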
Target sequence (P49862 whole entry, looked up): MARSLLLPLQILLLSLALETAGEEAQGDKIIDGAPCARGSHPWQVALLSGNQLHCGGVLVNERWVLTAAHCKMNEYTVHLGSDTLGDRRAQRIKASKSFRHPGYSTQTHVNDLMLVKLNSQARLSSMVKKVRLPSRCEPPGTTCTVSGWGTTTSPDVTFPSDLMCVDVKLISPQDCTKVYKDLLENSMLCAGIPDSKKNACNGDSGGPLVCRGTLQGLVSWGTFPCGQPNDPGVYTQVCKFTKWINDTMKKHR
MIN6 prolif-2: inducers of beta-cell proliferation in MIN6, confirmation, MIN6 cells, mouse | shares compounds with MIN6 prolif-1 | ATPlite luminescence, 48 h; cells kept in 0.2% serum; scaled between 0.2% and 10% serum | proliferation increase, % at 50 µM | 920 tested, under 10 active | AID 463095, 2010;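 active = proliferation increase above 40% at any of the four tested concentrations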
Numbers without * were called inactive; i = inactive; · = no result given. Only some compounds are listed: those with a hit (about 1.9% of all), similar ones and a draw of the others.

SMILES | T cell HTS | Rce1 inh | CR mimetic SO | V-ATPase pH | MIN6 prolif-1 | KLK7 zymogen act | MIN6 prolif-2
Cc1ccccc1-c1ccc2c(c1)[C@@H]1C[C@H]3[C@@H](CN1CC2)[C@H](C)ON3C | · | · | · | · | · | -1 | ·
Cc1ccc(S(=O)(=O)N2CCOC23CCN(C(=O)c2ccccc2Br)CC3)cc1 | 355 | i | 73 | -2 | 13* | 0 | -6
CCC1(c2ccccc2)NC(=O)N(CC(=O)NC2CCCCCC2)C1=O (configuration not stated) | 424 | · | 95 | 1 | -4 | -1 | ·
COc1ccc(F)cc1S(=O)(=O)NCc1ccccc1 | 305 | i | 97 | 0 | 0.0* | 1 | 0
CCOC(=O)C1(Cc2ccccc2C)CCCN(C(=O)CCn2nccc2C)C1 (configuration not stated) | 102 | i | 89 | 0 | 11* | 0 | -4
O=C(Nc1ccc(S(=O)(=O)Nc2ncccn2)cc1)c1cccnc1 | 553 | i | 95 | -2 | 1 | 0 | ·
Clc1ccc(-c2nnc(CNC3CC3)o2)cc1 | 220 | i | 85 | 3 | 9.5* | 0 | -3
Fc1ccc(CN2CCN(c3ncc(Cc4ccccc4)cn3)CC2)c(Cl)c1 | · | · | · | · | · | 0 | ·
CCC(C)Nc1nc(N)c([N+](=O)[O-])c(NCc2ccccc2)n1 (configuration not stated) | 238 | i | 102 | 1 | 6.2* | -1 | -6
COc1ccc(/C=C/C(=O)C(C)(C)C)cc1OC | 230 | i | 92 | -2 | 6.6* | 1 | 1
NC(=S)N=Nc1c(O)n(Cc2ccccc2)c2ccccc12 | 314 | i | 103 | -1 | 1 | 0 | ·
CCC(C)(C)NC(=O)C(C(C)C)N(CC1CCCO1)C(=O)CNS(=O)(=O)c1ccccc1 (configuration not stated) | 328 | i | 95 | 1 | -4 | 0 | ·
CCOCC(=O)Nc1cc(C(F)(F)F)ccc1Oc1cccc(Br)c1 | 272 | i | 99 | 8 | -1 | -1 | ·
C[C@H](CO)N1C[C@H](C)[C@@H](CN(C)C(=O)Nc2ccc(-c3cccs3)cc2)OCc2cn(nn2)CCCC1=O | · | · | · | · | · | 2 | ·
O=C(CCN1C(=O)COc2ccccc21)NCCN1CCN(c2ccccc2F)CC1 | 778 | i | 88 | 4 | 6.7* | 0 | -2
CC(C)Cn1c(N)c(/C=N/NC(=O)c2ccc(Cl)cc2)c(=O)n(C)c1=O | 624 | i | 96 | -4 | 6.5* | -1 | -1
COc1ccc(CCNC(=O)CN2c3cccc4cccc(c34)S2(=O)=O)cc1 | · | · | · | -1 | 13* | 2 | 5
COc1ccc(CCC(=O)OCC(=O)NCc2ccc(OC)c(OC)c2)cc1OC | 212 | · | 114 | -2 | 9.2* | 0 | 2
COCC(O)Cn1ccnc1N=Nc1ccccc1 (configuration not stated) | · | · | · | · | · | 0 | ·
Cc1cccn2c(=O)c3cc(C(=O)NC4CCCCCC4)sc3nc12 | 239 | i | 103 | 0 | 3 | 0 | ·
CC(C)(C)OC(=O)N1CCC2CCN(S(=O)(=O)c3ccccc3)CC21 (configuration not stated) | · | · | · | · | · | 0 | ·
COc1ccc(CCN(C)C(=O)c2cc(-c3ccccc3)nc3ccc(C)cc23)cc1OC | 283 | i | 105 | 0 | 11* | -1 | -6
CC(=O)Nc1ccc(NC(=O)C(C)N(C)CC(=O)Nc2ccccc2Br)cc1 (configuration not stated) | 223 | i | 106 | 3 | · | 0 | ·
C#C[C@]1(O)CC[C@H]2[C@@H]3CCC4=C(CCC(=O)C4)[C@H]3CC[C@@]21C | 614 | i | 111 | -4 | -2 | 0 | ·
COc1cccc(CNC2CCCc3ccccc32)c1OC (configuration not stated) | 453 | i | 93 | 0 | 9.1* | 0 | -3
SMILES | T cell HTS | Rce1 inh | CR mimetic SO | V-ATPase pH | MIN6 prolif-1 | KLK7 zymogen act | MIN6 prolif-2
Nc1ccn(C[C@@H](CO)OCP(=O)(O)O)c(=O)n1 | · | · | · | · | · | 0 | ·
CCCCOC(=O)CSc1nc2c(c(=O)[nH]c(=O)n2C)n1C/C=C(\C)Cl | 334 | i | 103 | 2 | 5.4* | 0 | -4
O=C(CCc1ccccc1-c1ccccc1CCNC(=O)c1ccc(F)c(F)c1)NCc1ccccc1 | · | · | · | · | · | 0 | ·
COc1ccccc1Nc1ccncc1[N+](=O)[O-] | 535 | i | 121 | 3 | 8.1* | 0 | 6
O=C1C(Cl)=C(N2CCCCCC2)C(=O)N1c1ccccc1Cl | 455 | i | 91 | 3 | -3 | 0 | ·
COc1ccc2[nH]c(=O)c(CN(C(=O)c3ccncc3)C(C)(C)C)cc2c1 | 160 | i | 114 | 1 | 13* | 0 | 1
O=C(NCCC1CCCCN1S(=O)(=O)c1ccccc1)C(=O)NC1CC1 (configuration not stated) | 162 | i | 91 | 5 | 12* | 1 | -1
CC(C)Cc1nc2n[nH]c(N)c2c2c1CCC2 | 216 | i | 95 | -4 | 0.0* | 0 | 2
COC(=O)c1cc2c(c3c4cc(F)ccc4n(S(=O)(=O)c4ccc(C)cc4)c13)C(=O)N(Cc1ccc(C(F)(F)F)cc1)C2 | · | · | · | · | · | 1 | ·
CCCCc1c(-c2ccccc2OC)ncn1Cc1cccc(F)c1 | · | · | · | · | · | 1 | ·
CCc1nn(C(CC)C(=O)NCc2cccc(OC)c2OC)c(=O)c2cc3occc3n12 (configuration not stated) | 180 | i | 94 | 0 | 14* | 0 | -6
C=CCn1cc([N+](=O)[O-])nc1C | 467 | i | 105 | 2 | 7.8* | -1 | -3
Cc1c([N+](=O)[O-])c2ccc(O)cc2n1-c1ccccc1 | 132 | i | 98 | 0 | 15* | 0 | 8
O=C(CCNC(=O)N1CC(=O)Nc2ccccc21)Nc1ccc(F)c(Cl)c1 | 364 | i | 116 | 0 | 4.9* | 0 | -2
CC(C)CCNC(=O)COC(=O)/C=C/c1ccc2ccccc2n1 | 119 | i | 94 | -1 | 7.2* | 0 | -2
CCCCCCCNC(=O)c1cc(-c2ccncc2)nc2ccccc12 | 259 | i | 131 | 1 | -2 | 0 | ·
O=C1CN(S(=O)(=O)c2ccccc2)c2ccccc2N1 | 200 | i | 96 | -1 | 13* | 2 | -1
COc1cccc(C(C(=O)NC2CCCCC2)N(C(=O)c2ccco2)c2ccc(-n3cnnn3)c(C)c2)c1 (configuration not stated) | 390 | i | 95 | 7 | 7.7* | 0 | -2
